From ChEMBL document CHEMBL1127659, “In vitro and in vivo activities of reduced-size antagonists of luteinizing hormone-releasing hormone” (J Med Chem, 1994)
In brackets after ≈: the same amount, converted by molar mass. Where a SMILES comes first, the peptide text is derived from it. [ ]: non-standard residue; d: D form. The star is where a group is joined. Propanoyl(3-(4-F-phenyl)) = O=C(CCc1ccc(F)cc1)*; dPhe(4-Cl) = N[C@H](Cc1ccc(Cl)cc1)C(=O)O; d1Nal = N[C@H](Cc1cccc2ccccc12)C(=O)O; d2Nal = N[C@H](Cc1ccc2ccccc2c1)C(=O)O; Lys(iPr) = CC(C)NCCCC[C@H](N)C(=O)O; NMeY = CN[C@@H](Cc1ccc(O)cc1)C(=O)O; d3Pal = N[C@H](Cc1cccnc1)C(=O)O; Nicotinoyl = O=C(c1cccnc1)*; X1 = O=C(Cc1ccc(O)cc1)*

Species: Rattus norvegicus
Test: In vitro antagonistic potency against release of luteinizing hormone (LH) from cultured rat pituitary cells.
Assay type: functional
Details: Pituitary gland cell, read-out: pA2 (converted)
Summary of the method: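 Cultured rat pituitary cells, agonist-stimulated LH release. pA2 is the negative log of the antagonist concentration that makes a 2-fold higher agonist concentration necessary to release LH. Compounds tested as TFA salts.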

Compound	Kb
CCNC(=O)[C@@H]1CCCN1C(=O)[C@H](CCCN=C(N)N)NC(=O)[C@H](CC(C)C)NC(=O)[C@@H](Cc1c[nH]c2ccccc12)NC(=O)[C@H](Cc1ccc(O)cc1)NC(=O)[C@H](CO)NC(=O)[C@@H](Cc1c[nH]c2ccccc12)NC(=O)c1cc2cc(F)ccc2[nH]1	41.7 nM
CCNC(=O)[C@@H]1CCCN1C(=O)[C@H](CCCN=C(N)N)NC(=O)[C@H](CC(C)C)NC(=O)[C@@H](Cc1c[nH]c2ccccc12)NC(=O)[C@H](Cc1ccc(O)cc1)N(C)C(=O)[C@H](CO)NC(=O)[C@@H](Cc1c[nH]c2ccccc12)NC(=O)CCc1ccc(F)cc1F	0.01 nM
CCNC(=O)[C@@H]1CCCN1C(=O)[C@H](CCCN=C(N)N)NC(=O)[C@H](CC(C)C)NC(=O)[C@@H](Cc1c[nH]c2ccccc12)NC(=O)[C@H](Cc1ccc(O)cc1)NC(=O)[C@H](CO)NC(=O)[C@H](Cc1c[nH]c2ccccc12)NC(=O)CCc1ccc(OC)cc1	2.4 nM
CCNC(=O)[C@@H]1CCCN1C(=O)[C@H](CCCN=C(N)N)NC(=O)[C@H](CC(C)C)NC(=O)[C@@H](CCCCNC(=O)c1cccnc1)NC(=O)[C@H](Cc1ccc(O)cc1)NC(=O)[C@H](CO)NC(=O)[C@@H](Cc1c[nH]c2ccccc12)NC(=O)CCc1ccc(F)cc1	0.0955 nM
CCNC(=O)[C@@H]1CCCN1C(=O)[C@H](CCCN=C(N)N)NC(=O)[C@H](CC(C)C)NC(=O)[C@@H](CCCCNC(=O)c1cccnc1)NC(=O)[C@H](Cc1ccc(O)cc1)N(C)C(=O)[C@H](CO)NC(=O)[C@@H](Cc1c[nH]c2ccccc12)NC(=O)CCc1ccc(Cl)cc1	0.0158 nM
CCNC(=O)[C@@H]1CCCN1C(=O)[C@H](CCCN=C(N)N)NC(=O)[C@H](CC(C)C)NC(=O)[C@@H](Cc1c[nH]c2ccccc12)NC(=O)[C@H](Cc1ccc(O)cc1)NC(=O)[C@H](CO)NC(=O)[C@H](Cc1c[nH]c2ccccc12)NC(=O)CCc1ccc(Cl)cc1	0.126 nM
CCNC(=O)[C@@H]1CCCN1C(=O)[C@H](CCCN=C(N)N)NC(=O)[C@H](CC(C)C)NC(=O)[C@@H](Cc1c[nH]c2ccccc12)NC(=O)[C@H](Cc1ccc(O)cc1)NC(=O)[C@H](CO)NC(=O)[C@H](Cc1cccc2ccccc12)NC(=O)CCc1ccc(F)cc1	0.00501 nM
CC(C)C[C@H](NC(=O)[C@@H](CCCCNC(=O)c1cccnc1)NC(=O)[C@H](Cc1ccc(O)cc1)N(C)C(=O)[C@H](CO)NC(=O)[C@@H](Cc1cccc2ccccc12)NC(=O)CCc1ccc(F)cc1)C(=O)N[C@@H](CCCCNC(C)C)C(=O)N1CCC[C@H]1C(=O)O	7.76 nM
CCNC(=O)[C@@H]1CCCN1C(=O)[C@H](CCCN=C(N)N)NC(=O)[C@H](CC(C)C)NC(=O)[C@@H](Cc1c[nH]c2ccccc12)NC(=O)[C@H](Cc1ccc(O)cc1)NC(=O)[C@H](CO)NC(=O)[C@@H](Cc1c[nH]c2ccccc12)NC(=O)CCc1ccc(F)cc1 [listing 1 of 2 here]	0.0389 nM
CCNC(=O)[C@@H]1CCCN1C(=O)[C@H](CCCN=C(N)N)NC(=O)[C@H](CC(C)C)NC(=O)[C@@H](Cc1c[nH]c2ccccc12)NC(=O)[C@H](Cc1ccc(O)cc1)N(C)C(=O)[C@H](CO)NC(=O)[C@@H](Cc1cccc2ccccc12)NC(=O)CCc1ccc(Br)cc1	0.00631 nM
CCNC(=O)[C@@H]1CCCN1C(=O)[C@H](CCCN=C(N)N)NC(=O)[C@H](CC(C)C)NC(=O)[C@@H](Cc1c[nH]c2ccccc12)NC(=O)[C@H](Cc1ccc(O)cc1)NC(=O)[C@H](CO)NC(=O)[C@@H](Cc1c[nH]c2ccccc12)NC(=O)CCc1ccc(Cl)cc1	0.166 nM
CCNC(=O)[C@@H]1CCCN1C(=O)[C@H](CCCN=C(N)N)NC(=O)[C@H](CC(C)C)NC(=O)[C@@H](Cc1c[nH]c2ccccc12)NC(=O)[C@H](Cc1ccc(O)cc1)NC(=O)[C@@H]1CCCN1C(=O)[C@@H](Cc1c[nH]c2ccccc12)NC(=O)CCc1ccc(F)cc1	21.4 nM
CCNC(=O)[C@@H]1CCCN1C(=O)[C@H](CCCN=C(N)N)NC(=O)[C@H](CC(C)C)NC(=O)[C@@H](Cc1c[nH]c2ccccc12)NC(=O)[C@H](Cc1ccc(O)cc1)NC(=O)[C@H](CO)NC(=O)[C@H](Cc1c[nH]c2ccccc12)NC(=O)Cc1ccc(O)cc1 (X1-WSY[dW]LRP-NHEt)	44.7 nM
CCNC(=O)[C@@H]1CCCN1C(=O)[C@H](CCCN=C(N)N)NC(=O)[C@H](CC(C)C)NC(=O)[C@@H](Cc1c[nH]c2ccccc12)NC(=O)[C@H](Cc1ccc(O)cc1)NC(=O)[C@@H]1CC(O)CN1C(=O)[C@@H](Cc1c[nH]c2ccccc12)NC(=O)CCc1ccc(F)cc1 (some centres undefined)	20.9 nM
CCNC(=O)[C@@H]1CCCN1C(=O)[C@H](CCCN=C(N)N)NC(=O)[C@H](CC(C)C)NC(=O)[C@@H](Cc1c[nH]c2ccccc12)NC(=O)[C@H](Cc1ccc(O)cc1)NC(=O)[C@H](CO)N(C)C(=O)[C@@H](Cc1c[nH]c2ccccc12)NC(=O)CCc1ccc(F)cc1	0.115 nM
CCNC(=O)[C@@H]1CCCN1C(=O)[C@H](CCCN=C(N)N)NC(=O)[C@H](CC(C)C)NC(=O)[C@@H](Cc1c[nH]c2ccccc12)NC(=O)[C@H](Cc1ccc(O)cc1)NC(=O)[C@H](CO)NC(=O)[C@@H](Cc1ccc(Cl)cc1)NC(=O)CCc1ccc(F)cc1	0.0178 nM
CCNC(=O)[C@@H]1CCCN1C(=O)[C@H](CCCN=C(N)N)NC(=O)[C@H](CC(C)C)NC(=O)[C@@H](Cc1c[nH]c2ccccc12)NC(=O)[C@H](Cc1ccc(O)cc1)NC(=O)[C@H](CO)NC(=O)[C@@H](Cc1ccc(O)cc1)NC(=O)CCc1ccc(F)cc1	0.219 nM
CCNC(=O)[C@@H]1CCCN1C(=O)[C@H](CCCN=C(N)N)NC(=O)[C@H](CC(C)C)NC(=O)[C@@H](CCCCNC(=O)c1cccnc1)NC(=O)[C@H](Cc1ccc(O)cc1)N(C)C(=O)[C@H](CO)NC(=O)[C@@H](Cc1c[nH]c2ccccc12)NC(=O)CCc1cccc(F)c1	0.0871 nM
CCNC(=O)[C@@H]1CCCN1C(=O)[C@H](CCCN=C(N)N)NC(=O)[C@H](CC(C)C)NC(=O)[C@@H](Cc1c[nH]c2ccccc12)NC(=O)[C@H](Cc1ccc(O)cc1)N(C)C(=O)[C@H](CO)NC(=O)[C@@H](Cc1c[nH]c2ccccc12)NC(=O)CCc1ccc(Cl)cc1	0.00398 nM
CCNC(=O)[C@@H]1CCCN1C(=O)[C@H](CCCCNC(C)C)NC(=O)[C@H](CC(C)C)NC(=O)[C@@H](CCCCNC(=O)c1cccnc1)NC(=O)[C@H](Cc1ccc(O)cc1)N(C)C(=O)[C@H](CO)NC(=O)[C@@H](Cc1cccc2ccccc12)NC(=O)CCc1ccc(F)cc1	0.00372 nM
CCNC(=O)[C@@H]1CCCN1C(=O)[C@H](CCCN=C(N)N)NC(=O)[C@H](CC(C)C)NC(=O)[C@@H](Cc1c[nH]c2ccccc12)NC(=O)[C@H](Cc1ccc(O)cc1)N(C)C(=O)[C@H](CO)NC(=O)[C@@H](Cc1cccc2ccccc12)NC(=O)CCc1ccc(F)cc1	0.00562 nM
CCNC(=O)[C@@H]1CCCN1C(=O)[C@H](CCCN=C(N)N)NC(=O)[C@H](CC(C)C)NC(=O)[C@@H](Cc1c[nH]c2ccccc12)NC(=O)[C@H](Cc1ccc(O)cc1)NC(=O)[C@H](CO)NC(=O)[C@H]1CCCN1C(=O)CCc1ccc(F)cc1	2.4 nM
CCNC(=O)[C@@H]1CCCN1C(=O)[C@H](CCCN=C(N)N)NC(=O)[C@H](CC(C)C)NC(=O)[C@@H](Cc1c[nH]c2ccccc12)NC(=O)[C@H](Cc1ccc(O)cc1)NC(=O)[C@H](CO)NC(=O)[C@@H](Cc1c[nH]c2ccccc12)NC(=O)c1cc2ccccc2[nH]1	0.851 nM
CCNC(=O)[C@@H]1CCCN1C(=O)[C@H](CCCN=C(N)N)NC(=O)[C@H](CC(C)C)NC(=O)[C@@H](CCCCNC(=O)c1cccnc1)NC(=O)[C@H](Cc1ccc(O)cc1)N(C)C(=O)[C@H](CO)NC(=O)[C@@H](Cc1c[nH]c2ccccc12)NC(=O)CCc1ccc(F)cc1 [listing 1 of 2 here]	0.0347 nM

Species: Rattus norvegicus
Test: Percentage suppression of the LH in castrated rat after 2 hr of doing
Details: not given

Compound	Supression
CCNC(=O)[C@@H]1CCCN1C(=O)[C@H](CCCN=C(N)N)NC(=O)[C@H](CC(C)C)NC(=O)[C@@H](Cc1c[nH]c2ccccc12)NC(=O)[C@H](Cc1ccc(O)cc1)NC(=O)[C@H](CO)NC(=O)[C@@H](Cc1c[nH]c2ccccc12)NC(=O)CCc1ccc(F)cc1 [listing 2 of 2 here]	88%
CCNC(=O)[C@@H]1CCCN1C(=O)[C@H](CCCN=C(N)N)NC(=O)[C@H](CC(C)C)NC(=O)[C@@H](CCCCNC(=O)c1cccnc1)NC(=O)[C@H](Cc1ccc(O)cc1)N(C)C(=O)[C@H](CO)NC(=O)[C@@H](Cc1c[nH]c2ccccc12)NC(=O)CCc1ccc(F)cc1 [listing 2 of 2 here]	90%

Species: Rattus norvegicus
Test: Effective dose required for maximal release of histamine from rat peritoneal mast cells
Assay type: functional
Details: read-out: ED50 (the source's name)
Summary of the method: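 Rat peritoneal mast cells; histamine release measured. ED50 is the antagonist dose giving 50% of maximal histamine release, in micrograms per milliliter. All compounds tested as TFA salts.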

Compound	EC50
CC(=O)N[C@H](Cc1ccc2ccccc2c1)C(=O)N[C@H](Cc1ccc(Cl)cc1)C(=O)N[C@H](Cc1cccnc1)C(=O)N[C@@H](CO)C(=O)N(C)[C@@H](Cc1ccc(O)cc1)C(=O)N[C@H](CCCCNC(=O)c1cccnc1)C(=O)N[C@@H](CC(C)C)C(=O)N[C@@H](CCCCNC(C)C)C(=O)N1CCC[C@H]1C(=O)N[C@H](C)C(N)=O (Ac-[d2Nal][dPhe(4-Cl)][d3Pal]S[NMeY][dK](Nicotinoyl)L[Lys(iPr)]P[dA]-NH2)	10 µg/mL (≈ 6.51 µM)
CC(C)C[C@H](NC(=O)[C@@H](CCCCNC(=O)c1cccnc1)NC(=O)[C@H](Cc1ccc(O)cc1)N(C)C(=O)[C@H](CO)NC(=O)[C@@H](Cc1cccc2ccccc12)NC(=O)CCc1ccc(F)cc1)C(=O)N[C@@H](CCCCNC(C)C)C(=O)N1CCC[C@H]1C(=O)N[C@H](C)C(N)=O ({Propanoyl(3-(4-F-phenyl))}-[d1Nal]S[NMeY][dK](Nicotinoyl)L[Lys(iPr)]P[dA]-NH2)	10.3 µg/mL (≈ 7.84 µM)
CCNC(=O)[C@@H]1CCCN1C(=O)[C@H](CCCN=C(N)N)NC(=O)[C@H](CC(C)C)NC(=O)[C@@H](CCCCNC(=O)c1cccnc1)NC(=O)[C@H](Cc1ccc(O)cc1)N(C)C(=O)[C@H](CO)NC(=O)[C@@H](Cc1c[nH]c2ccccc12)NC(=O)CCc1ccc(F)cc1 [listing 2 of 2 here]	< 0.1 µg/mL
